Measurements: ChEMBL document CHEMBL1138609, “Amiloride derived inhibitors of acid-sensing ion channel-3 (ASIC3)” (Bioorg Med Chem Lett, 2009)
Activity calls are given as the source filed them. The calls are words filed in the database; no cut-off is given here.

Experiments:
[1] = target: T1, Acid-sensing ion channel 3 (Homo sapiens) (UniProt Q9UHC3); assay: Inhibition of ASIC3 assessed as inhibition of peak current at 1 uM by patch clamp electrophysiology relative to baseline
T1 sequence (whole entry): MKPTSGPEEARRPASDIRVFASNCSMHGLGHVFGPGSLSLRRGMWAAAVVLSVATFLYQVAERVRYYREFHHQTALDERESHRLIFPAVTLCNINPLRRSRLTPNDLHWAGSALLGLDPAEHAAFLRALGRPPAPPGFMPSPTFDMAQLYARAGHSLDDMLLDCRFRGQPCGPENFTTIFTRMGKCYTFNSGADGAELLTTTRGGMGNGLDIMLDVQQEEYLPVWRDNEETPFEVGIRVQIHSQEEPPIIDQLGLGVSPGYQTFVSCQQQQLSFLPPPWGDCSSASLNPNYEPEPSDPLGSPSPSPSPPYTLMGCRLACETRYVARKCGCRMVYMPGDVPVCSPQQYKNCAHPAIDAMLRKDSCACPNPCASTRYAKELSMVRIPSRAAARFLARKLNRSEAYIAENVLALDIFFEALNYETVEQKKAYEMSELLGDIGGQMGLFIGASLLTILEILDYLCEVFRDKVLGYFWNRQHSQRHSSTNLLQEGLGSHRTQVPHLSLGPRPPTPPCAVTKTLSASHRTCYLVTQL
Procedure, shortened: (§1)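 Automated patch clamp on ASIC3 channels, used both for single-dose screening and for multi-dose follow-up. Extracellular solution: 150 NaCl, 5 KCl, 2 CaCl2, 1 MgCl2, 12 dextrose, with HEPES pH 7.4 or MES pH 5.5. Compound applied 120 s before acid. Peak current compared with vehicle or baseline peak; N = 3.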

[2] = target: T1, Acid-sensing ion channel 3 (Homo sapiens); assay: Inhibition of ASIC3 at 20 uM assessed as inhibition of peak current by patch clamp electrophysiology relative to baseline; procedure, shortened: as §1
Rattus norvegicus [3] = species on record: Rattus norvegicus; assay: activity against Sprague-Dawley rat complete Freund's adjuvant-induced inflammatory pain model assessed as reversal of mechanical hypersensitivity after 30 mins
[4] = Drug level in Sprague-Dawley rat brain after 30 mins; assay type: ADME, tissue-based; details: read-out: Drug uptake
Procedure, shortened: (§2)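 Rats from the CFA inflammatory pain study were sampled 30 min after dosing. Average concentrations were measured in plasma and in brain.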

[5] = Plasma concentration in Sprague-Dawley rat after 30 mins; assay type: ADME, cell-free; procedure, shortened: as §2
[6] = target: T2, Acid-sensing ion channel 3 (Rattus norvegicus, UniProt O35240); assay: Inhibition of rat ASIC3 assessed as inhibition of peak current by patch clamp electrophysiology; procedure, shortened: as §1
T2 sequence (O35240 whole entry): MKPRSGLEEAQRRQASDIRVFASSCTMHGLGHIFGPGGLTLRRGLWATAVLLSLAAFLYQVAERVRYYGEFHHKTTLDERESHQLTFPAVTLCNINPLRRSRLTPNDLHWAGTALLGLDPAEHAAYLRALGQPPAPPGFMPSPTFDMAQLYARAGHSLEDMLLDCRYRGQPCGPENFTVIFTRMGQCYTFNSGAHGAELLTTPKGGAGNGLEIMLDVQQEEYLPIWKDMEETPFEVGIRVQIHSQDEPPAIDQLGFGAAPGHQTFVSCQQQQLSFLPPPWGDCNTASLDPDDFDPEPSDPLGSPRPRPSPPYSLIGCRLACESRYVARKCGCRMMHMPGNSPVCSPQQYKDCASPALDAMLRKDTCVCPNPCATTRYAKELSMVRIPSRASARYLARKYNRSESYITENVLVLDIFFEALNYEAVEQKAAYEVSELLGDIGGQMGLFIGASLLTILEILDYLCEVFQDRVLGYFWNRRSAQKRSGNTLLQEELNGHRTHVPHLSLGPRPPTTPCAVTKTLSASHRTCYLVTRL

[7] = target: T3, Acid-sensing ion channel 3 (Homo sapiens, UniProt Q9UHC3); assay: Inhibition of ASIC3 assessed as inhibition of peak current by patch clamp electrophysiology; procedure, shortened: as §1
T3 sequence (Q9UHC3 whole entry): T1 sequence (whole entry)

Rattus norvegicus [8] = assay: activity against Sprague-Dawley rat complete Freund's adjuvant-induced inflammatory pain model assessed as reversal of mechanical hypersensitivity at 30 mg/kg, ip after 30 mins

## NC(N)=NC(=O)c1nc(Cl)c(Oc2ccccc2)nc1N
[1]
  inhibition: 23%
[2]
  inhibition: 90%

## CCCNc1nc(N)c(C(=O)N=C(N)N)nc1Cl
[1]
  inhibition: 24%
[2]
  inhibition: 91%

## CN(C)c1nc(N)c(C(=O)NC(=N)N)nc1Cl
[1]
  inhibition: 37%
[2]
  inhibition: 91%

## NC(N)=NC(=O)c1ncc(-c2ccc3ccccc3c2)nc1N
[1]
  inhibition: 6%

## NC(N)=NC(=O)c1nc(Cl)c(NCc2ccc3ccccc3c2)nc1N
[1]
  inhibition: 27%
[2]
  inhibition: 93%

## NC(N)=NC(=O)c1nc(Cl)c(NCCc2ccccc2F)nc1N
[1]
  inhibition: 34%

## NC(N)=NC(=O)c1ncc(-c2ccc(-c3ccccc3)cc2)nc1N
[1]
  inhibition: 7%

## NC(N)=NC(=O)c1ncc(-c2ccccc2-c2ccccc2)nc1N
[1]
  inhibition: 8%

## NC(N)=NC(=O)c1nc(Cl)c(Sc2ccccc2)nc1N
[1]
  inhibition: 11%

## NC(N)=NC(=O)c1nc(Cl)c(NCc2cccc(F)c2)nc1N
[1]
  inhibition: 29%
[2]
  inhibition: 90%

## NC(N)=NC(=O)c1nc(Cl)c(NCc2ccccc2Cl)nc1N
[1]
  inhibition: 31%
[2]
  inhibition: 90%

## NC(N)=NC(=O)c1nc(Cl)c(Nc2cnc3ccccc3c2)nc1N
[1]
  inhibition: 28%

## NC(N)=NC(=O)c1nc(Cl)c(N2CCOCC2)nc1N
[2]
  inhibition: 60%

## NC(N)=NC(=O)c1ncc(-c2ccccc2)nc1N
[1]
  inhibition: 35%

## NC(N)=NC(=O)c1ncc(-c2cccc(-c3ccccc3)c2)nc1N
[1]
  inhibition: 72%
Rattus norvegicus [3]
  Activity: Dose-dependent effect
[4]
  concentration at 0.5 h: 79 nM
[5]
  concentration at 0.5 h: 2900 nM
[6]
  IC50: 950 nM
[7]
  IC50: 490 nM
Rattus norvegicus [8]
  Activity: Active

## NC(N)=NC(=O)c1nc(Cl)c(Nc2cccc(Cl)c2)nc1N
[1]
  inhibition: 47%
[2]
  inhibition: 94%

## CN1CCN(c2nc(N)c(C(=O)N=C(N)N)nc2Cl)CC1
[2]
  inhibition: 51%

## NC(N)=NC(=O)c1ncc(Cc2ccccc2)nc1N
[1]
  inhibition: 4%

## NC(N)=NC(=O)c1nc(Cl)c(N2CCCC2)nc1N
[1]
  inhibition: 12%
[2]
  inhibition: 84%

## CSc1nc(N)c(C(=O)N=C(N)N)nc1Cl
[1]
  inhibition: 12%

## NC(N)=NC(=O)c1nc(Cl)c(Oc2cc3ccccc3cn2)nc1N
[1]
  inhibition: 11%

## C=CCNc1nc(N)c(C(=O)N=C(N)N)nc1Cl
[1]
  inhibition: 16%
[2]
  inhibition: 78%

## NC(N)=NC(=O)c1ncc(-c2cccc3ccccc23)nc1N
[1]
  inhibition: 21%

## NC(N)=NC(=O)c1nc(Cl)c(NCc2ccccc2F)nc1N
[1]
  inhibition: 26%
[2]
  inhibition: 92%

## NC(N)=NC(=O)c1nc(Cl)c(OCc2ccc3ccccc3c2)nc1N
[1]
  inhibition: 9%

## NC(N)=NC(=O)c1nc(Cl)c(Oc2ccc3ccccc3c2)nc1N
[1]
  inhibition: 33%
[2]
  inhibition: 91%

## NC(N)=NC(=O)c1nc(Cl)c(NCc2ccc(Cl)cc2)nc1N
[1]
  inhibition: 46%
[2]
  inhibition: 97%

## NC(N)=NC(=O)c1nc(Cl)c(N2CCCCC2)nc1N
[2]
  inhibition: 85%

## NC(N)=NC(=O)c1nc(Cl)c(Nc2ccccn2)nc1N
[2]
  inhibition: 25%

## NC(N)=NC(=O)c1nc(Cl)c(Oc2ccc3ccccc3n2)nc1N
[1]
  inhibition: 34%

## CC(C)(C)Nc1nc(N)c(C(=O)N=C(N)N)nc1Cl
[2]
  inhibition: 48%

## NC(N)=NC(=O)c1nc(Cl)c(N2CCc3ccccc3C2)nc1N
[1]
  inhibition: 52%
[2]
  inhibition: 96%

## NC(N)=NC(=O)c1nc(Cl)c(NC2CCCCC2)nc1N
[1]
  inhibition: 21%
[2]
  inhibition: 92%

## NC(N)=NC(=O)c1nc(Cl)c(N2CCc3ccccc32)nc1N
[1]
  inhibition: 46%
[2]
  inhibition: 89%

## NC(N)=NC(=O)c1nc(Cl)c(Nc2ccccc2)nc1N
[1]
  inhibition: 44%
[2]
  inhibition: 95%

## NC(N)=NC(=O)c1nc(Cl)c(NCCc2cccc(F)c2)nc1N
[1]
  inhibition: 46%

## NC(N)=NC(=O)c1nc(Cl)c(Nc2ccc3ncccc3c2)nc1N
[1]
  inhibition: 41%

## NC(N)=NC(=O)c1nc(Cl)c(Nc2ccc3ccccc3c2)nc1N
[1]
  inhibition: 62%
[7]
  IC50: 510 nM
[2]
  inhibition: 98%

## NC(N)=NC(=O)c1nc(Cl)c(NC2CC2)nc1N
[2]
  inhibition: 78%

## NC(N)=NC(=O)c1nc(Cl)c(NCCc2ccc(F)cc2)nc1N
[1]
  inhibition: 32%

## NC(N)=NC(=O)c1ncc(-c2ccsc2)nc1N
[1]
  inhibition: 23%

## NC(N)=NC(=O)c1nc(Cl)c(NCC(F)(F)F)nc1N
[2]
  inhibition: 74%

## NC(N)=NC(=O)c1ncc(-c2cccc(-c3ccsc3)c2)nc1N
[1]
  inhibition: 58%
[2]
  inhibition: 90%

## CCCN(C)c1nc(N)c(C(=O)N=C(N)N)nc1Cl
[1]
  inhibition: 32%
[2]
  inhibition: 91%

## COc1nc(N)c(C(=O)N=C(N)N)nc1Cl
[1]
  inhibition: 21%

## NC(N)=NC(=O)c1nc(Cl)c(NCC2CCc3ccccc3C2)nc1N (stereo unspecified)
[1]
  inhibition: 44%

## N=C(N)NC(=O)c1nc(Cl)c(N)nc1N [AMILORIDE]
[1]
  inhibition: 22%
[7]
  IC50: 4400 nM
[2]
  inhibition: 65%

## NC(N)=NC(=O)c1ncc(-c2cccc(-c3ccoc3)c2)nc1N
[1]
  inhibition: 30%
[2]
  inhibition: 82%

## Cc1cc(C)cc(-c2cnc(C(=O)N=C(N)N)c(N)n2)c1
[1]
  inhibition: 39%
[2]
  inhibition: 95%

## NC(N)=NC(=O)c1nc(Cl)c(Sc2ccc3ccccc3c2)nc1N
[1]
  inhibition: 12%

## N=C(N)NC(=O)c1nc(Cl)c(NCCc2ccccc2)nc1N
[1]
  inhibition: 46%
[2]
  inhibition: 94%

## N=C(N)NC(=O)c1ncc(-c2cccc(-c3ccsc3)c2)nc1N
[7]
  IC50: 640 nM

## NC(N)=NC(=O)c1nc(Cl)c(NCC2CCCCC2)nc1N
[1]
  inhibition: 28%
[2]
  inhibition: 96%

## NC(N)=NC(=O)c1nc(Cl)c(Oc2ccc3cccnc3c2)nc1N
[1]
  inhibition: 32%

## N=C(N)NC(=O)c1nc(Cl)c(N2CCCCCC2)nc1N
[2]
  inhibition: 51%

## CN(c1nc(N)c(C(=O)N=C(N)N)nc1Cl)C1CCCCC1
[2]
  inhibition: 57%

## NC(N)=NC(=O)c1nc(Cl)c(Nc2ccc(C(F)(F)F)cc2)nc1N
[1]
  inhibition: 50%

## NC(N)=NC(=O)c1nc(Cl)c(Nc2ccncc2)nc1N
[1]
  inhibition: 14%

## NC(N)=NC(=O)c1nc(Cl)c(O)nc1N
[2]
  inhibition: 9%
